In experiment [1] the test system is Plasmodium falciparum. The experiment in a line: In vitro inhibitory activity against Plasmodium falciparum (sierra leone clone). It is filed as functional, organism-based.
The subject of experiment [2] is Plasmodium falciparum. Description: Inhibitory concentration against Plasmodium falciparum D6 (Sierra Leone). The experiment is classed as functional, organism-based. In short, it runs like this: (§1)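 Micromanipulation-derived P. falciparum clones were tested by semiautomated microdilution at 0.5% parasitemia and 1.5% hematocrit. Drugs were dissolved in DMSO and diluted in medium with 10% plasma, giving serial dilutions over a 64-fold range. Plates were held at 37 °C under 5% O2/5% CO2/90% N2 for 24 h, then pulsed with tritiated hypoxanthine for 18–20 h. Uptake was counted by scintillation, and IC50 was obtained by nonlinear regression.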

The subject of experiment [3] is Plasmodium berghei. The experiment in a line: Blood schizonticidal activity against Plasmodium berghei 1100. The experiment is classed as functional. In a few lines: (§2)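 Mice infected with parasitised donor blood of drug-sensitive or drug-resistant lines were given a single subcutaneous dose daily on 4 consecutive days, starting 3 h post-infection, across a dose range. Compounds were dissolved in water or sonicated into 0.1% Tween 80. Parasitaemia was read from thin blood films 1 day after treatment ended and compared with sham-treated controls. ED50/ED90 came from log dose/probit plots, with a resistance index at the ED90 level.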

Experiment [4] deals with Plasmodium berghei. Description: Blood schizonticidal activity against Plasmodium berghei ART. It is filed as functional. In short, it runs like this: as §2
Experiment [5] deals with Plasmodium berghei. The experiment in a line: Blood schizonticidal activity against Plasmodium berghei B. It is filed as functional. In a few lines: as §2
Experiment [6] relates to Plasmodium berghei. Description: Blood schizonticidal activity against Plasmodium berghei MEN. The experiment is classed as functional. In short, it runs like this: as §2
For experiment [7], the system named is Plasmodium berghei. Description: Blood schizonticidal activity against Plasmodium berghei N. The experiment is classed as functional. In a few lines: as §2
For experiment [8], the system named is Plasmodium berghei. The experiment in a line: Blood schizonticidal activity against Plasmodium berghei N/HAL. It is filed as functional. In a few lines: as §2
Experiment [9] concerns Plasmodium berghei. Description: Blood schizonticidal activity against Plasmodium berghei NPN. It is filed as functional. In short, it runs like this:
as §2

For experiment [10], the system named is Plasmodium berghei. The experiment in a line: Blood schizonticidal activity against Plasmodium berghei NS. It is filed as functional. In a few lines:
as §2

Experiment [11] concerns Plasmodium berghei. The experiment in a line: Blood schizonticidal activity against Plasmodium berghei ORA. It is filed as functional. In a few lines:
as §2

The subject of experiment [12] is Plasmodium berghei. Description: Blood schizonticidal activity against Plasmodium berghei P. It is filed as functional. In a few lines:
as §2

The subject of experiment [13] is Plasmodium berghei. The experiment in a line: Blood schizonticidal activity against Plasmodium berghei PYR. It is filed as functional. In short, it runs like this:
as §2

In experiment [14] the test system is Plasmodium berghei. Description: Blood schizonticidal activity against Plasmodium berghei QS. The experiment is classed as functional. In a few lines: as §2
Experiment [15] deals with Plasmodium falciparum. The experiment in a line: Inhibitory concentration against Plasmodium falciparum W2 Indochina. It is filed as functional, organism-based. In short, it runs like this: as §1
For experiment [16], the system named is Plasmodium berghei. The experiment in a line: Blood schizonticidal activity against Plasmodium berghei N/1100. It is filed as functional. In short, it runs like this:
as §2

The test system of experiment [17] is Plasmodium berghei. The experiment in a line: Blood schizonticidal activity against Plasmodium berghei RC. The experiment is classed as functional. In a few lines:
as §2

The text below walks through data of ChEMBL document CHEMBL1124063, “Arteether, a new antimalarial drug: synthesis and antimalarial properties” (J Med Chem, 1988).

SMILES strings stand for the structures. Converted amounts (≈) assume the structure as drawn.

In the case of `C[C@H]1[C@@H](O)O[C@@H]2OC3(C)CC[C@H]4[C@H](C)CC[C@@H]1[C@@]24O3` (single isomer, unassigned), the values for the IC50 in the experiment on Plasmodium falciparum [1] and in the experiment on Plasmodium falciparum [2] were 136 ng/mL (≈ 0.505 µM) and 506 nM, respectively.
As to `CCO[C@H]1O[C@@H]2OC3(C)CC[C@H]4[C@H](C)CC[C@@H]([C@H]1C)[C@@]24O3` (single isomer, unassigned), the IC50 in the experiment with Plasmodium falciparum [1] stood at 172 ng/mL (≈ 0.579 µM); in the experiment with Plasmodium falciparum [2], 580 nM.
Take `CCO[C@@H]1O[C@@H]2OC3(C)CC[C@H]4[C@H](C)CC[C@@H]([C@H]1C)[C@@]24OO3` (single isomer, unassigned) [ALPHA-ARTEETHER]: the ED90 is recorded as 4.1 in the experiment on Plasmodium berghei [3]; 29 in the experiment on Plasmodium berghei [4]; 2.9 with Plasmodium berghei [5]; 1.7 in the experiment with Plasmodium berghei [6]; 1.3 in the experiment on Plasmodium berghei [7]; 9.5 in the experiment on Plasmodium berghei [8]. The ED90 in the experiment on Plasmodium berghei [9] is 3.5; in the experiment on Plasmodium berghei [10] it was 1.5; in the experiment on Plasmodium berghei [11] it was 0.8; with Plasmodium berghei [12] it was 2.5; in the experiment on Plasmodium berghei [13], 1.3; in the experiment on Plasmodium berghei [14], 13.8. The compound further returned an ED90 with Plasmodium berghei [17] of 16.5. The “I 90” value in the experiment on Plasmodium berghei [4] was found to be 22.3; in the experiment with Plasmodium berghei [5], 2.4; in the experiment with Plasmodium berghei [6], 1.4; in the experiment with Plasmodium berghei [7], 1; in the experiment with Plasmodium berghei [8], 7.3; in the experiment with Plasmodium berghei [9], 2.9. Besides, the “I 90” value turned out to be 1.3 with Plasmodium berghei [10]; 0.7 with Plasmodium berghei [11]; 2.1 in the experiment with Plasmodium berghei [12]; 1.1 in the experiment on Plasmodium berghei [13]; 10.6 with Plasmodium berghei [14]; 3.4 with Plasmodium berghei [16]. For the same compound, in the experiment on Plasmodium berghei [17], the “I 90” value was found to be 13.8. Besides, the figures for the IC50 in the experiment with Plasmodium falciparum [2] and in the experiment on Plasmodium falciparum [15] were 4.18 nM and 3.07 nM, respectively.
In the case of `CO[C@H]1O[C@@H]2O[C@@]3(C)CC[C@H]4[C@H](C)CC[C@@H]([C@H]1C)[C@@]24OO3` [ARTEMETHER], the values for the IC50 with Plasmodium falciparum [2] and in the experiment on Plasmodium falciparum [15] were 4.49 nM and 3.34 nM, respectively.
On to `C[C@@H]1CC[C@H]2[C@@H](C)C(=O)O[C@@H]3O[C@@]4(C)CC[C@@H]1[C@]32OO4` [ARTEMISININ], for which the results for the IC50 in the experiment with Plasmodium falciparum [1], in the experiment with Plasmodium falciparum [2] and with Plasmodium falciparum [15] were 2.97 ng/mL (≈ 0.0105 µM), 10.5 nM and 6.41 nM, respectively. Further, the ED90 in the experiment on Plasmodium berghei [3] was 17; in the experiment with Plasmodium berghei [4], 49; with Plasmodium berghei [5] it was 8.2; in the experiment on Plasmodium berghei [6] it was 6.2; in the experiment with Plasmodium berghei [7] it was 2.3; with Plasmodium berghei [8], 31. Further, the ED90 in the experiment on Plasmodium berghei [9] is 90; in the experiment on Plasmodium berghei [10] it was 10; with Plasmodium berghei [11], 7.5; in the experiment on Plasmodium berghei [12], 12; with Plasmodium berghei [13], 4.8; with Plasmodium berghei [14], 24. In addition, in the experiment on Plasmodium berghei [17], the ED90 turned out to be 630. Moreover, the “I 90” value in the experiment with Plasmodium berghei [4] is on record as 21.3; in the experiment with Plasmodium berghei [5], 2; in the experiment on Plasmodium berghei [6], 1.5; in the experiment with Plasmodium berghei [7], 1; in the experiment with Plasmodium berghei [8], 13.5; with Plasmodium berghei [9], 21.4. The “I 90” value in the experiment on Plasmodium berghei [10] was 2.4; in the experiment on Plasmodium berghei [11], 1.8; in the experiment on Plasmodium berghei [12], 2.9; with Plasmodium berghei [13], 1.1; with Plasmodium berghei [14], 10.4; with Plasmodium berghei [16], 4. Further, the “I 90” value with Plasmodium berghei [17] amounted to 150.
For the compound `CCO[C@H]1O[C@@H]2O[C@@]3(C)CC[C@H]4[C@H](C)CC[C@@H]([C@H]1C)[C@@]24OO3` [ARTEMOTIL], the IC50 in the experiment on Plasmodium falciparum [1] came to 1.27 ng/mL (≈ 0.00407 µM); in the experiment with Plasmodium falciparum [2], 4.07 nM; in the experiment on Plasmodium falciparum [15], 2.94 nM. For the same compound, the ED90 with Plasmodium berghei [3] is 4.2; with Plasmodium berghei [4] it was 2.3; with Plasmodium berghei [5], 0.9; with Plasmodium berghei [6], 2.2; in the experiment on Plasmodium berghei [7], 0.5; with Plasmodium berghei [8], 2.1. The ED90 in the experiment with Plasmodium berghei [9] is recorded as 2.5; with Plasmodium berghei [10] it was 2.2; with Plasmodium berghei [11], 0.8; with Plasmodium berghei [12], 0.8; in the experiment with Plasmodium berghei [13], 0.8; in the experiment with Plasmodium berghei [14] it was 1.4. Further, the ED90 with Plasmodium berghei [17] is 8.2. Further, the “I 90” value in the experiment with Plasmodium berghei [4] amounted to 4.6; in the experiment with Plasmodium berghei [5] it was 0.8; in the experiment on Plasmodium berghei [6], 2; in the experiment with Plasmodium berghei [7] it was 1; in the experiment with Plasmodium berghei [8], 4.2; in the experiment with Plasmodium berghei [9], 2.3. Also, the “I 90” value is listed as 2 with Plasmodium berghei [10]; 0.7 in the experiment with Plasmodium berghei [11]; 0.7 with Plasmodium berghei [12]; 0.7 in the experiment on Plasmodium berghei [13]; 2.8 in the experiment with Plasmodium berghei [14]; 3.8 in the experiment with Plasmodium berghei [16]. For the same compound, the “I 90” value in the experiment with Plasmodium berghei [17] stood at 7.5.
As to `C[C@H]1[C@@H](O)O[C@@H]2O[C@@]3(C)CC[C@H]4[C@H](C)CC[C@@H]1[C@@]24OO3` [ARTENIMOL], the IC50 in the experiment on Plasmodium falciparum [1] came out at 0.52 ng/mL (≈ 0.00183 µM); in the experiment on Plasmodium falciparum [2], 1.83 nM; with Plasmodium falciparum [15], 1.79 nM.
In turn, `C[C@@H]1CC[C@H]2[C@@H](C)C(=O)O[C@@H]3O[C@@]4(C)CC[C@@H]1[C@]32O4` [DEOXYARTEMISININ] gave an IC50 in the experiment with Plasmodium falciparum [2] of 2860 nM.
As to `OC(c1cc(C(F)(F)F)nc2c(C(F)(F)F)cccc12)C1CCCCN1` (stereo not given) [MEFLOQUINE], the IC50 with Plasmodium falciparum [2] is 33.4 nM; in the experiment with Plasmodium falciparum [15], 5.75 nM.
For the compound `C[C@H]1[C@H](OC(=O)CCC(=O)O)O[C@@H]2O[C@@]3(C)CC[C@H]4[C@H](C)CC[C@@H]1[C@@]24OO3` [SODIUM ARESUNATE], the values for the IC50 in the experiment on Plasmodium falciparum [2] and in the experiment on Plasmodium falciparum [15] were 2.18 nM and 1.66 nM, respectively.
